# Test system: HCT-116
# Assay: Cytotoxicity against human HCT116 cells after 72 hrs by MTT assay
# Assay type: functional, cell-based
# Settings: HCT-116, 72 h
# Summary of the method: (§1)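 Cells seeded at 2000/well and held 24 h at 37 °C, 5% CO2 before treatment. After a 3 h MTT incubation, medium was replaced by DMSO. Absorbance read at 550 nm against a 690 nm reference, with OD taken as proportional to viable cell number.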
row,SMILES,IC50
1,CO[C@H]1O[C@H](Cn2cc(COC[C@H](NC(=O)OC(C)(C)C)C(=O)O)nn2)[C@@H](OCc2ccccc2)[C@H](OCc2ccccc2)[C@H]1OCc1ccccc1,46.3 µM
2,CO[C@H]1O[C@H](Cn2cc(CO[C@@H](C)[C@H](NC(=O)OC(C)(C)C)C(=O)O)nn2)[C@H](OCc2ccccc2)[C@H](OCc2ccccc2)[C@H]1OCc1ccccc1,36.6 µM

# Biological target: T1, M-phase inducer phosphatase 2 (Homo sapiens, UniProt P30305)
# T1 sequence (P30305 whole entry): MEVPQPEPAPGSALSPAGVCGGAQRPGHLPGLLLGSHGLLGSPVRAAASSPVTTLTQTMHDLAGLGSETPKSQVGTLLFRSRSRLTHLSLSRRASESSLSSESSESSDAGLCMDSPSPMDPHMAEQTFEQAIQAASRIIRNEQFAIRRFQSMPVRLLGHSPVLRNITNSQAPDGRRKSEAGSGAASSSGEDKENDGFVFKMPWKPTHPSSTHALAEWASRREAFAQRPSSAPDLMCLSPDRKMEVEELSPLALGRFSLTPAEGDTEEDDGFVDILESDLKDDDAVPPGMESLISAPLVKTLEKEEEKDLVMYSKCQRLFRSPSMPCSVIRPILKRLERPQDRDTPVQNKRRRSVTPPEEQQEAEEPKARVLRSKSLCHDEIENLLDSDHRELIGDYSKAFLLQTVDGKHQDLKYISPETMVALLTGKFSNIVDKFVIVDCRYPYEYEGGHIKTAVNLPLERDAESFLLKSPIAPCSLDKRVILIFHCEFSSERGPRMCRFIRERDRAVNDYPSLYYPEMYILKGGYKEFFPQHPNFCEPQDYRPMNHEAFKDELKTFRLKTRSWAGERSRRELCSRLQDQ
# Assay: Inhibition of human Cdc25B
# Settings: not given
row,IC50,SMILES
1,67.5 µM,CO[C@H]1O[C@H](Cn2cc(COC[C@H](NC(=O)OC(C)(C)C)C(=O)O)nn2)[C@@H](OCc2ccccc2)[C@H](OCc2ccccc2)[C@H]1OCc1ccccc1
2,31.1 µM,CO[C@H]1O[C@H](Cn2cc(CO[C@@H](C)[C@H](NC(=O)OC(C)(C)C)C(=O)O)nn2)[C@H](OCc2ccccc2)[C@H](OCc2ccccc2)[C@H]1OCc1ccccc1

# Biological target: T2, M-phase inducer phosphatase 1 (Homo sapiens, UniProt P30304)
# T2 sequence (P30304 whole entry): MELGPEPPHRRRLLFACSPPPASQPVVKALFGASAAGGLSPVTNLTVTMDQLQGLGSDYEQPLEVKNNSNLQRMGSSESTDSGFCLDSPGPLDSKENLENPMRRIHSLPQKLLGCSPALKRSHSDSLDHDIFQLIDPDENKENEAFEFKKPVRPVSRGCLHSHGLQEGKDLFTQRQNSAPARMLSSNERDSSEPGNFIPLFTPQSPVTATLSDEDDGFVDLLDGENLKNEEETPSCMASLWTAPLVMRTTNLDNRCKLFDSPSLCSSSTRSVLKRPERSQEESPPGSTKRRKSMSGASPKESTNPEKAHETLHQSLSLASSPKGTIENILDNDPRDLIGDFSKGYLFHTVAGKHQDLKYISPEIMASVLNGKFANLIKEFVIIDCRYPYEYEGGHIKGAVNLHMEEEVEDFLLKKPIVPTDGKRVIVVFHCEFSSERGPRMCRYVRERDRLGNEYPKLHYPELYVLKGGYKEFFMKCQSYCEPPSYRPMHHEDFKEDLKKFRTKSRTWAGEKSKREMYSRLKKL
# Assay: Inhibition of human CDC25A
# Settings: not given
row,IC50,SMILES
1,> 120 µM,CO[C@H]1O[C@H](Cn2cc(COC[C@H](NC(=O)OC(C)(C)C)C(=O)O)nn2)[C@@H](OCc2ccccc2)[C@H](OCc2ccccc2)[C@H]1OCc1ccccc1
2,> 120 µM,CO[C@H]1O[C@H](Cn2cc(CO[C@@H](C)[C@H](NC(=O)OC(C)(C)C)C(=O)O)nn2)[C@H](OCc2ccccc2)[C@H](OCc2ccccc2)[C@H]1OCc1ccccc1

# Biological target: T3, Tyrosine-protein phosphatase non-receptor type 11 (Homo sapiens, UniProt Q06124)
# T3 sequence (Q06124 whole entry): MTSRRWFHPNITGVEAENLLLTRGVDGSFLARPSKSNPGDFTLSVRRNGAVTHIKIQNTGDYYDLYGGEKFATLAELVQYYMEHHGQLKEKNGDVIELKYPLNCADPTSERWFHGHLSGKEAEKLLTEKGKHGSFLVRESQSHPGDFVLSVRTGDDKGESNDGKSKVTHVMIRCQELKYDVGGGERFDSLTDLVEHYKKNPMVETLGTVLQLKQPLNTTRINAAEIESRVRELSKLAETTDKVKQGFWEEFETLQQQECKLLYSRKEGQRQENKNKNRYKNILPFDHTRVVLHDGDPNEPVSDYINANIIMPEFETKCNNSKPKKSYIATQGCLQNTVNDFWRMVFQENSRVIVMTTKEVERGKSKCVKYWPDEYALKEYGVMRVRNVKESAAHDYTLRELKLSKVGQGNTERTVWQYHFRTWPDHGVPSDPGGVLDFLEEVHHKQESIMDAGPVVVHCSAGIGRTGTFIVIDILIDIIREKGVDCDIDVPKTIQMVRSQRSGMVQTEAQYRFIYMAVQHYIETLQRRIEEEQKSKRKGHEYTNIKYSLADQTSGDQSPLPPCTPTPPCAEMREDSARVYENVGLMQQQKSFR
# Assay: Inhibition of SHP2
# Settings: not given
row,IC50,SMILES
1,> 120 µM,CO[C@H]1O[C@H](Cn2cc(COC[C@H](NC(=O)OC(C)(C)C)C(=O)O)nn2)[C@@H](OCc2ccccc2)[C@H](OCc2ccccc2)[C@H]1OCc1ccccc1
2,> 120 µM,CO[C@H]1O[C@H](Cn2cc(CO[C@@H](C)[C@H](NC(=O)OC(C)(C)C)C(=O)O)nn2)[C@H](OCc2ccccc2)[C@H](OCc2ccccc2)[C@H]1OCc1ccccc1

# Biological target: Tyrosine-protein phosphatase non-receptor type 6 (Homo sapiens, UniProt P29350)
# Sequence (P29350 whole entry): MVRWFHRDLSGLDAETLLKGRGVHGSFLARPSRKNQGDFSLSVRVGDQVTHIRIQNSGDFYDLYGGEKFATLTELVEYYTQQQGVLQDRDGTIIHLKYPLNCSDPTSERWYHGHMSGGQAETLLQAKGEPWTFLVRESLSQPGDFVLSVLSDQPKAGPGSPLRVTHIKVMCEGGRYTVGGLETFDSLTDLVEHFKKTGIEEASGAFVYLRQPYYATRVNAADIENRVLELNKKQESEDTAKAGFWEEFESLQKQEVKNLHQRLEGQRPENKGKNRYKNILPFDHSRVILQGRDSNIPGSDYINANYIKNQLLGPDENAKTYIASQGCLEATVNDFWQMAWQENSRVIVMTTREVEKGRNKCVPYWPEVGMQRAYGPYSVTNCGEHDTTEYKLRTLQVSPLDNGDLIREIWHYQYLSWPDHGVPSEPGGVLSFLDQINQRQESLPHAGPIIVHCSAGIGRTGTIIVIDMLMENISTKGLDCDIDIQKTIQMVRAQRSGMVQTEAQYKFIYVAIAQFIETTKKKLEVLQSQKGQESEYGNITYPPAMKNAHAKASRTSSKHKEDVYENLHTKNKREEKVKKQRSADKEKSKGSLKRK
# Assay: Inhibition of SHP1
# Settings: not given
row,IC50,SMILES
1,> 120 µM,CO[C@H]1O[C@H](Cn2cc(COC[C@H](NC(=O)OC(C)(C)C)C(=O)O)nn2)[C@@H](OCc2ccccc2)[C@H](OCc2ccccc2)[C@H]1OCc1ccccc1
2,> 120 µM,CO[C@H]1O[C@H](Cn2cc(CO[C@@H](C)[C@H](NC(=O)OC(C)(C)C)C(=O)O)nn2)[C@H](OCc2ccccc2)[C@H](OCc2ccccc2)[C@H]1OCc1ccccc1

# Biological target: T4, Tyrosine-protein phosphatase non-receptor type 1 (Homo sapiens, UniProt P18031)
# T4 sequence (P18031 whole entry): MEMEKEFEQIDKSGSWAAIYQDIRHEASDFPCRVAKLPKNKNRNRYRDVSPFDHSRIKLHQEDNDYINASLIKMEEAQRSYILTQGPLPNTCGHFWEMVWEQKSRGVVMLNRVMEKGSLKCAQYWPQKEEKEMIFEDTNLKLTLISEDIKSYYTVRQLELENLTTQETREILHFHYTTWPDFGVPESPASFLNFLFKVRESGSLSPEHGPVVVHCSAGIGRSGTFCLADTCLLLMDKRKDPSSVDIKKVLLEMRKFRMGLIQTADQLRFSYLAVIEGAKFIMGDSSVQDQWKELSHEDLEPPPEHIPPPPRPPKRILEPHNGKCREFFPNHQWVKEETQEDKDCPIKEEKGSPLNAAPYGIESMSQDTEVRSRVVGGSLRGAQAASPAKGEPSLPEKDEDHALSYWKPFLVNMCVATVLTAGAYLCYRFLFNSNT
# Assay: Inhibition of human recombinant […] catalytic domain using pNPP substrate
# Settings: not given
# Summary of the method: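 Recombinant human PTP1B catalytic domain (30 nM) with 2 mM pNPP in 50 mM MOPS, pH 6.5, at 30 °C. Inhibitor diluted around the estimated IC50. Initial rate taken from the early linear part of the 405 nm trace over 2 min. IC50 from nonlinear fit of % inhibition vs [I] with a Hill-coefficient equation. Means of three experiments.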
row,IC50,SMILES
1,67.8 µM,CO[C@H]1O[C@H](Cn2cc(COC[C@H](NC(=O)OC(C)(C)C)C(=O)O)nn2)[C@@H](OCc2ccccc2)[C@H](OCc2ccccc2)[C@H]1OCc1ccccc1
2,15.3 µM,CO[C@H]1O[C@H](Cn2cc(CO[C@@H](C)[C@H](NC(=O)OC(C)(C)C)C(=O)O)nn2)[C@H](OCc2ccccc2)[C@H](OCc2ccccc2)[C@H]1OCc1ccccc1

# Biological target: Receptor-type tyrosine-protein phosphatase F (Homo sapiens, UniProt P10586)
# Sequence (P10586 whole entry): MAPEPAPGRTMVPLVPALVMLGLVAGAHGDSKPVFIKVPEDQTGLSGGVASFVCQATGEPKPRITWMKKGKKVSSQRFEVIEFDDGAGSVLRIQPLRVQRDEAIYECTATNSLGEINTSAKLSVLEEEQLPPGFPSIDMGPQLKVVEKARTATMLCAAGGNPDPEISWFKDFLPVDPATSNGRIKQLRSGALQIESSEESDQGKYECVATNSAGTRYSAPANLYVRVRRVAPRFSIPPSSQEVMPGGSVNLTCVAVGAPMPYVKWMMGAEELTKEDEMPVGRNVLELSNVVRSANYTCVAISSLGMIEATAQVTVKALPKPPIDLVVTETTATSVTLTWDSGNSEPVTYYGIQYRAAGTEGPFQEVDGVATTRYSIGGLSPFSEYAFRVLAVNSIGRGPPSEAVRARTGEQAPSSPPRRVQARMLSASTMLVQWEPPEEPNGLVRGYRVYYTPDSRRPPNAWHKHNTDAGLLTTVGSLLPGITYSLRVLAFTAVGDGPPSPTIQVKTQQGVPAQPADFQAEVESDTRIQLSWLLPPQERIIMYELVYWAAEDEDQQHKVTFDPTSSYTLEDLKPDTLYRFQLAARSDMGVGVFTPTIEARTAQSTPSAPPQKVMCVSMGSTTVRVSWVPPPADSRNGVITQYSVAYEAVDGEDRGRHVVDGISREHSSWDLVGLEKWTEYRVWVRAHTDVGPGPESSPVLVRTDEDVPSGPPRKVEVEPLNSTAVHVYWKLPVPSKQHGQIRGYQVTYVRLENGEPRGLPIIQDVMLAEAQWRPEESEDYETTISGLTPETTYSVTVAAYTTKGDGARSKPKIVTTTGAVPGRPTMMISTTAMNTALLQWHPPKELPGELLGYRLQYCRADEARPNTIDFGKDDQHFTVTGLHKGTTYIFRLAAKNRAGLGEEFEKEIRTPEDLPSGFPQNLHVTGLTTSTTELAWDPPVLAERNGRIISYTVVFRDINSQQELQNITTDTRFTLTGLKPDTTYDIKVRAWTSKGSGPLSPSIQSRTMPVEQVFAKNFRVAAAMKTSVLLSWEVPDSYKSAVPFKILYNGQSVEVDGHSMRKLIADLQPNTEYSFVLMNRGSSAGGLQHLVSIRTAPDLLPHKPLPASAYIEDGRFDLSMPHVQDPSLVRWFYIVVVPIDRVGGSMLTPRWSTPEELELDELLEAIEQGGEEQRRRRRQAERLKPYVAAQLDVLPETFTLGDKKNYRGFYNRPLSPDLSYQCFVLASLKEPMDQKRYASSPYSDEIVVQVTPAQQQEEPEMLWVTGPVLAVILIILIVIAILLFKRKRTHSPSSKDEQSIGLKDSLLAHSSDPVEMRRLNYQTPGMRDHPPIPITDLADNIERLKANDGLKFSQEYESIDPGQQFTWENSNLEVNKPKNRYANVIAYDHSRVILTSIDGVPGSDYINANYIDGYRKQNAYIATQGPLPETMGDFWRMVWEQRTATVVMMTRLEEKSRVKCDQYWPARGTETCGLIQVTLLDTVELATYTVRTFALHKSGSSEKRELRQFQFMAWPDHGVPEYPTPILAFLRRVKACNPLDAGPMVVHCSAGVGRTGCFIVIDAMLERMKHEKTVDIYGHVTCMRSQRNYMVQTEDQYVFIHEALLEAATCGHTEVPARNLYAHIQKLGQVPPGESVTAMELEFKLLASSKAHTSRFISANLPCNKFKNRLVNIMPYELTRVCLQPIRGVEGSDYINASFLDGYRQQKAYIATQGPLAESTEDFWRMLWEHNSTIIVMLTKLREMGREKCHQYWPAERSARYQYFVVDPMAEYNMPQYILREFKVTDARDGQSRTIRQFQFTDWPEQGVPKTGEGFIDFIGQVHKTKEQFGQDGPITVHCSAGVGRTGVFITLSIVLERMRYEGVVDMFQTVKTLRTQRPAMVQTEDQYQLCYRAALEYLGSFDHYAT
# Assay: Inhibition of human LAR
# Settings: not given
row,IC50,SMILES
1,> 120 µM,CO[C@H]1O[C@H](Cn2cc(COC[C@H](NC(=O)OC(C)(C)C)C(=O)O)nn2)[C@@H](OCc2ccccc2)[C@H](OCc2ccccc2)[C@H]1OCc1ccccc1
2,> 120 µM,CO[C@H]1O[C@H](Cn2cc(CO[C@@H](C)[C@H](NC(=O)OC(C)(C)C)C(=O)O)nn2)[C@H](OCc2ccccc2)[C@H](OCc2ccccc2)[C@H]1OCc1ccccc1

# Test system: HeLa
# Assay: Cytotoxicity against human HeLa cells after 72 hrs by MTT assay
# Assay type: functional, cell-based
# Settings: not given
# Summary of the method: as §1
row,SMILES,IC50
1,CO[C@H]1O[C@H](Cn2cc(COC[C@H](NC(=O)OC(C)(C)C)C(=O)O)nn2)[C@@H](OCc2ccccc2)[C@H](OCc2ccccc2)[C@H]1OCc1ccccc1,75.4 µM
2,CO[C@H]1O[C@H](Cn2cc(CO[C@@H](C)[C@H](NC(=O)OC(C)(C)C)C(=O)O)nn2)[C@H](OCc2ccccc2)[C@H](OCc2ccccc2)[C@H]1OCc1ccccc1,56.4 µM

# Biological target: T5, Tyrosine-protein phosphatase non-receptor type 2 (Homo sapiens, UniProt P17706)
# T5 sequence (P17706 whole entry): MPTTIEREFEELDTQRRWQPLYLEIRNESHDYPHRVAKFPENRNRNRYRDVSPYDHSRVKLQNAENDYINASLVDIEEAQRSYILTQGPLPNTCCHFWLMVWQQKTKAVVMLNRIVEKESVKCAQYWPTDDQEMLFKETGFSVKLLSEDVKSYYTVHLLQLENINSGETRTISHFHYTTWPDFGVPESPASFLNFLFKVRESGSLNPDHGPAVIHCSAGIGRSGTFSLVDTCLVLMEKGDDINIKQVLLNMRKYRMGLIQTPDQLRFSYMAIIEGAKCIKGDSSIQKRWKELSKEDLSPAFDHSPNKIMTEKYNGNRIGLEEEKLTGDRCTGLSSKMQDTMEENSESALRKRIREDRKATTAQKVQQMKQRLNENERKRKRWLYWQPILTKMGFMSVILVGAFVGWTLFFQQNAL
# Assay: Inhibition of TCPTP
# Settings: not given
row,IC50,SMILES
1,> 120 µM,CO[C@H]1O[C@H](Cn2cc(COC[C@H](NC(=O)OC(C)(C)C)C(=O)O)nn2)[C@@H](OCc2ccccc2)[C@H](OCc2ccccc2)[C@H]1OCc1ccccc1
2,> 120 µM,CO[C@H]1O[C@H](Cn2cc(CO[C@@H](C)[C@H](NC(=O)OC(C)(C)C)C(=O)O)nn2)[C@H](OCc2ccccc2)[C@H](OCc2ccccc2)[C@H]1OCc1ccccc1

# Test system: A549
# Assay: Cytotoxicity against human A549 cells after 72 hrs by MTT assay
# Assay type: functional, cell-based
# Settings: A549, 72 h
# Summary of the method: as §1
row,SMILES,IC50
1,CO[C@H]1O[C@H](Cn2cc(COC[C@H](NC(=O)OC(C)(C)C)C(=O)O)nn2)[C@@H](OCc2ccccc2)[C@H](OCc2ccccc2)[C@H]1OCc1ccccc1,120 µM
2,CO[C@H]1O[C@H](Cn2cc(CO[C@@H](C)[C@H](NC(=O)OC(C)(C)C)C(=O)O)nn2)[C@H](OCc2ccccc2)[C@H](OCc2ccccc2)[C@H]1OCc1ccccc1,108 µM
